Experiment [1] relates to Streptococcus mutans. Briefly: Activity against planktonic Streptococcus mutans LMG 14558. Format: functional. The method, boiled down:
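S. mutans LMG 14558T, routinely grown in BHI broth at 37°C, was tested against planktonic cells by broth microdilution in 96-well microtiter plates to give the MIC in μg/ml. The modified microdilution was also run with and without 1.5 mM glutathione, 0.025% (wt/vol) cysteine or 10 mM mannitol as ROS scavengers, including in chemically defined M1 medium.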

Experiment [2] deals with Streptococcus mutans. Briefly: Effect on Streptococcus mutans LMG 14558 assessed as inhibition of biofilm formation in modified Robbin's device at 50 ug/ml relative to BHIS control. Format: functional. The method, boiled down:
(§1)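 S. mutans LMG 14558T grown at 37°C as biofilms on hydroxyapatite disks in modified Robbins' devices, in BHI plus 1% sucrose (BHIS) containing compound at the stated concentration. Biomass per disk is estimated by SYTO9 fluorescent staining and given as % of BHIS-only controls (avg ± SD). Significance by one-tailed independent-sample t test; P > 0.01 is not significant.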

For experiment [3], the system named is Streptococcus mutans. Briefly: Effect on Streptococcus mutans LMG 14558 assessed as inhibition of biofilm formation in modified Robbin's device at 5 ug/ml relative to BHIS control. The format is functional. The method, boiled down:
as §1

Experiment [4] deals with Streptococcus mutans. Briefly: Effect on Streptococcus mutans LMG 14558 assessed as inhibition of biofilm formation in modified Robbin's device at 0.1 ug/ml relative to BHIS control relative to BHIS control. The format is functional. The method, boiled down:
as §1

In experiment [5] the test system is Streptococcus mutans. Briefly: Effect on Streptococcus mutans LMG 14558 assessed as inhibition of biofilm formation in modified Robbin's device at 1200 ug/ml relative to BHIS control. Format: functional. The method, boiled down:
as §1

The subject of experiment [6] is Streptococcus mutans. Briefly: Susceptibility of Streptococcus mutans LMG 14558 in BHIS medium assessed as increase in biofilm formation at 5 ug/ml in presence of 0.025% cysteine. Format: functional, organism-based.
In experiment [7] the test system is Streptococcus mutans. Nature of the experiment: Effect on Streptococcus mutans LMG 14558 assessed as inhibition of biofilm formation in modified Robbin's device at 0.5 ug/ml relative to BHIS control. Format: functional. In short, it runs like this:
as §1

Experiment [8] deals with Streptococcus mutans. Briefly: Effect on Streptococcus mutans LMG 14558 assessed as inhibition of biofilm formation in modified Robbin's device at 2 ug/ml relative to BHIS control. The format is functional. In short, it runs like this:
as §1

The test system of experiment [9] is Streptococcus mutans. Nature of the experiment: Decrease in membrane fluidity of Streptococcus mutans LMG 14558 using pyrene in BHI medium at 5 ug/ml relative to BHI control. Format: functional. Also on record: scale not given: the % may be the effect or the level left. The method, boiled down:
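Relative membrane fluidity (lateral diffusion) of S. mutans LMG 14558T grown in BHI with or without 5 μg/ml compound, read as pyrene intermolecular excimer-to-monomer fluorescence intensity ratio at constant temperature. Relative fluidity F = (Ie/Im treated)/(Ie/Im untreated) × Fr, with untreated BHI-grown cells set to Fr = 1.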

The subject of experiment [10] is Streptococcus mutans. Briefly: Effect on Streptococcus mutans LMG 14558 assessed as inhibition of biofilm formation in modified Robbin's device at 1 ug/ml relative to BHIS control. Format: functional. In short, it runs like this: as §1
Experiment [11] deals with Streptococcus mutans. Nature of the experiment: Effect on Streptococcus mutans LMG 14558 assessed as inhibition of biofilm formation in modified Robbin's device at 1333 ug/ml relative to BHIS control. The format is functional. The method, boiled down: as §1

Values after ≈ are worked out from the molar mass of the structure shown. Active and inactive are the calls of the source. A value given as a limit tells only on which side of the number the result lay.

For orientation: MIC means the smallest concentration in the dilution series that meets the test's criterion for growth inhibition. Broadly, the inhibition is the drop in the measured response relative to a control, in per cent. In turn, `O=C1c2cccc(O)c2C(=O)c2c(O)cc(CO)cc21` [ALOE-EMODIN] had an MIC against Streptococcus mutans [1] of more than 250 µg/mL. The inhibition at 50 µg/mL in the experiment with Streptococcus mutans [2] amounted to 99.2%.

Molecule `O=C1c2ccc(O)cc2C(=O)c2ccc(O)cc21` [ANTHRAFLAVICACID] came in with an MIC in the experiment with Streptococcus mutans [1] of 250 µg/mL (≈ 1040 µM). Also, in the experiment with Streptococcus mutans [3], the inhibition at 5 µg/mL is 98.2%.

In turn, `Cc1c(C(=O)O)c(O)cc2c1C(=O)c1c(O)c([C@@H]3O[C@H](CO)[C@@H](O)[C@H](O)[C@H]3O)c(O)c(O)c1C2=O` [CARMINIC ACID] registered an MIC with Streptococcus mutans [1] of more than 250 µg/mL. Moreover, the inhibition at 5 µg/mL in the experiment on Streptococcus mutans [3] came out at 66.5%.

As for `N=C(NCCCCCCNC(=N)NC(=N)Nc1ccc(Cl)cc1)NC(=N)Nc1ccc(Cl)cc1` [CHLORHEXIDINE], the inhibition at 0.1 µg/mL in the experiment with Streptococcus mutans [4] is 104%. The inhibition at 1200 µg/mL in the experiment with Streptococcus mutans [5] was found to be 34.5%. Also, in the experiment with Streptococcus mutans [1], inhibition of growth (MIC) required 2 µg/mL (≈ 3.96 µM).

Consider `Cc1cc(O)c2c(c1)C(=O)c1cccc(O)c1C2=O` [CHRYSOPHANOL], for which, in the experiment on Streptococcus mutans [1], the MIC came to 250 µg/mL (≈ 983 µM). Besides, the inhibition at 5 µg/mL in the experiment with Streptococcus mutans [3] came out at 75%.

With `O=C1c2cccc(O)c2C(=O)c2c(O)cccc21` [DANTHRON], in the experiment with Streptococcus mutans [1], it took 250 µg/mL (≈ 1040 µM) to inhibit growth (MIC). Also, the inhibition at 5 µg/mL in the experiment with Streptococcus mutans [3] was determined as 91.3%.

Consider `Cc1cc(O)c2c(c1)C(=O)c1cc(O)cc(O)c1C2=O` [EMODIN], for which the outcome in the experiment with Streptococcus mutans [6] was inactive. Also, the inhibition at 0.5 µg/mL with Streptococcus mutans [7] came to 85.7%. The inhibition at 0.1 µg/mL in the experiment on Streptococcus mutans [4] was found to be 101%. Besides, the inhibition at 2 µg/mL in the experiment with Streptococcus mutans [8] came to 52.1%. Moreover, the Activity in the experiment on Streptococcus mutans [9] came to 21.2%. The molecule also had an MIC in the experiment on Streptococcus mutans [1] of more than 250 µg/mL. The inhibition at 1 µg/mL in the experiment with Streptococcus mutans [10] was 79%. For the same molecule, the inhibition at 5 µg/mL in the experiment with Streptococcus mutans [3] turned out to be 10.9%.

The molecule `Cc1cc(O)c2c(=O)c3c(O)cc(O)c4c5c(O)cc(O)c6c(=O)c7c(O)cc(C)c8c1c2c(c34)c(c78)c65` [HYPERICIN] yielded an Activity in the experiment on Streptococcus mutans [9] of 35.6%. This molecule also displayed an MIC with Streptococcus mutans [1] of 250 µg/mL (≈ 496 µM). Besides, the inhibition at 5 µg/mL with Streptococcus mutans [3] is 47.8%.

In turn, `COc1cc(O)c2c(c1)C(=O)c1cc(C)cc(O)c1C2=O` [PHYSCION] registered an MIC against Streptococcus mutans [1] of more than 250 µg/mL. Besides, in the experiment on Streptococcus mutans [3], the inhibition at 5 µg/mL amounted to 120%.

Molecule `O=C1c2ccccc2C(=O)c2c(O)ccc(O)c21` [QUINIZARIN] displayed an MIC with Streptococcus mutans [1] of 250 µg/mL (≈ 1040 µM). Moreover, the inhibition at 5 µg/mL in the experiment on Streptococcus mutans [3] came out at 80%.

In turn, `O=C(O)c1cc(O)c2c(c1)C(=O)c1cccc(O)c1C2=O` [RHEIN] returned an MIC in the experiment on Streptococcus mutans [1] of 10 µg/mL (≈ 35.2 µM). Also, the inhibition at 5 µg/mL in the experiment with Streptococcus mutans [3] was 75.2%.

With `O=C(O)c1cc(O)c2c(c1)C(C1c3cccc(O)c3C(=O)c3c(O)cc(C(=O)O)cc31)c1cccc(O)c1C2=O` (stereo not given) [SENNIDIN A], the MIC against Streptococcus mutans [1] is more than 250 µg/mL. Further, in the experiment with Streptococcus mutans [3], the inhibition at 5 µg/mL came out at 83.7%.

Consider `Oc1cc(Cl)ccc1Oc1ccc(Cl)cc1Cl` [TRICLOSAN], for which the inhibition at 1333 µg/mL in the experiment on Streptococcus mutans [11] is 10.9%. In the experiment with Streptococcus mutans [1], this molecule gave an MIC of 16 µg/mL (≈ 55.3 µM). In addition, in the experiment on Streptococcus mutans [3], the inhibition at 5 µg/mL was 78.1%.

Values taken from ChEMBL document CHEMBL1145538, “In vitro inhibition of Streptococcus mutans biofilm formation on hydroxyapatite by subinhibitory concentrations of anthraquinones” (2007).
